Assays:
[1] = Inhibition of metalloenzyme Ribonucleoside diphosphate reductase.; parameters: concentration or dose not given beside the values; settings: concentration not given here
Procedure, shortened: (§1)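 RdR from excised subcutaneous sarcoma 180 tumors in male B6D2F3 mice; chelators supplied in DMF. Enzyme-started at 37 °C, stopped by boiling at 0, 10, 20 min. Cytidine/deoxycytidine separated by cellulose TLC, radioactivity scanned. Protein by BSA-standard method.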

[2] = Activity against metalloenzyme Ribonucleoside diphosphate reductase was evaluated from a subcutaneously growing murine tumor (sarcoma 180) implanted in B6D2F3 male mice at 0.027 conc; procedure, shortened: as §1
[3] = Activity against metalloenzyme Ribonucleoside diphosphate reductase was evaluated from a subcutaneously growing murine tumor (sarcoma 180) implanted in B6D2F3 male mice at 0.0002 conc; procedure, shortened: as §1
[4] = Activity against metalloenzyme Ribonucleoside diphosphate reductase was evaluated from a subcutaneously growing murine tumor (sarcoma 180) implanted in B6D2F3 male mice at 1.0 conc; procedure, shortened: as §1
[5] = (§2) Activity against metalloenzyme Ribonucleoside diphosphate reductase was evaluated from a subcutaneously growing murine tumor (sarcoma 180) implanted in B6D2F3 male mice at 0.01 conc; procedure, shortened: as §1
[6] = (§3) Activity against metalloenzyme Ribonucleoside diphosphate reductase was evaluated from a subcutaneously growing murine tumor (sarcoma 180) implanted in B6D2F3 male mice at 0.1 conc; procedure, shortened: as §1
[7] = Activity against metalloenzyme Ribonucleoside diphosphate reductase was evaluated from a subcutaneously growing murine tumor (sarcoma 180) implanted in B6D2F3 male mice, in reference to hydroxy-urea at 0.007 conc
[8] = Activity against metalloenzyme Ribonucleoside diphosphate reductase was evaluated from a subcutaneously growing murine tumor (sarcoma 180) implanted in B6D2F3 male mice at 0.0033 conc; procedure, shortened: as §1
[9] = Activity against metalloenzyme Ribonucleoside diphosphate reductase was evaluated from a subcutaneously growing murine tumor (sarcoma 180) implanted in B6D2F3 male mice at 0.033 conc; procedure, shortened: as §1
[10] = Activity against metalloenzyme Ribonucleoside diphosphate reductase was evaluated from a subcutaneously growing murine tumor (sarcoma 180) implanted in B6D2F3 male mice at 0.00033 conc; procedure, shortened: as §1
[11] = (§4) Activity against metalloenzyme Ribonucleoside diphosphate reductase was evaluated from a subcutaneously growing murine tumor (sarcoma 180) implanted in B6D2F3 male mice, in reference to hydroxy-urea at 0.1 conc
[12] = as §2; procedure, shortened: as §1; remark: listed apart in the source
[13] = as §3; procedure, shortened: as §1; remark: listed apart in the source
[14] = as §4; remark: listed apart in the source
[15] = Activity against metalloenzyme Ribonucleoside diphosphate reductase was evaluated from a subcutaneously growing murine tumor (sarcoma 180) implanted in B6D2F3 male mice at 0.02 conc; procedure, shortened: as §1
[16] = Activity against metalloenzyme Ribonucleoside diphosphate reductase was evaluated from a subcutaneously growing murine tumor (sarcoma 180) implanted in B6D2F3 male mice at 0.002 conc; procedure, shortened: as §1
[17] = Activity against metalloenzyme Ribonucleoside diphosphate reductase was evaluated from a subcutaneously growing murine tumor (sarcoma 180) implanted in B6D2F3 male mice, in reference to hydroxy-urea at 0.033 conc

| Compound | inhibition [1] [%] | inhibition [4] [%] | inhibition [5] [%] | other results |
| --- | --- | --- | --- | --- |
| Cc1ncc(CO)c(/C=N/NC(=O)c2ccnc3ccccc23)c1O | 81 |  |  | inhibition [2]: 63%; inhibition [3]: 11% |
| 1:2 Copper(II):1-[5'-Bromosalicylidene]-2-[isonicotinoyl]-hydrazine Formate Complex | 73 | 59 | 22 | inhibition [6]: 28% |
| COc1ccc(COC(=O)N/N=C/c2c(CO)cnc(C)c2O)cc1 |  |  | 0 |  |
| Cc1ncc(CO)c(/C=N/Nc2ccccn2)c1O |  |  | 72 | inhibition [7]: 15% |
| Cc1ncc(CO)c(/C=N/Nc2[nH]cnc3ncnc2-3)c1O | 81 |  |  | inhibition [8]: 21%; inhibition [9]: 72%; inhibition [10]: 18% |
| Copper(II)-Chelate of 1-[Pyridoxylidene]-2-[2'-pyrimidyl]-hydrazine Sulfate | 73 | 86 |  | inhibition [11]: 37%; inhibition [6]: 78%; inhibition [12]: 38% |
| CC(=O)OCc1cnc(C)c(O)c1/C=N/Nc1ncccn1 |  |  |  | inhibition [12]: 30% |
| C[n+]1ccc(C(=O)N/N=C/c2cc(Cl)cc(Cl)c2O)cc1 |  |  | 0 |  |
| Cc1c(O)c(/C=N/Nc2ncccn2)c(CO)c[n+]1C | 15 |  |  |  |
| Cc1ncc(CO)c(/C=N/Nc2nc(Cl)c(Cl)c(Cl)c2Cl)c1O | 72 | 43 | 25 | inhibition [13]: 18% |
| Oc1c(Cl)cc(Cl)cc1/C=N/Nc1ccccn1 | 82 |  |  | inhibition [8]: 34%; inhibition [9]: 65%; inhibition [10]: 12% |
| Cc1c(O)c(/C=N/NC(=O)c2cc[n+](C)cc2)c(CO)c[n+]1C |  |  | 0 |  |
| Cc1c(O)c(/C=N/N=c2\ccccn2C)c(CO)c[n+]1C | 81 |  | 0 |  |
| CC(=O)OCc1cnc(C)c(OC(C)=O)c1/C=N/Nc1ccccn1 |  |  |  | inhibition [11]: 37%; inhibition [14]: 37%; inhibition [13]: 68%; inhibition [6]: 68%; inhibition [12]: 31% |
| Cc1ncc(CO)c(/C=N/NC(=O)c2cc[n+](C)cc2)c1O |  |  | 0 |  |
| Copper(II) Chelate of 1-[Pyridoxylidene]-2-[5'-chloro-2'-pyridyl]hydrazine Sulfate | 81 | 82 |  | inhibition [6]: 65%; inhibition [12]: 27% |
| Cc1ncc(CO)c(/C=N/Nc2nnc(N/N=C/c3c(CO)cnc(C)c3O)c3ccccc23)c1O |  |  |  | inhibition [12]: 0% |
| CC(=O)OCc1cnc(C)c(OC(C)=O)c1/C=N/Nc1ncccn1 | 73 | 79 | 24 | inhibition [14]: 37%; inhibition [13]: 43% |
| Cc1ncc(CO)c(/C=N/Nc2ncccn2)c1O | 78 | 78 |  |  |
| Cc1cc(O)nc(N/N=C/c2c(CO)cnc(C)c2O)n1 | 15 | 0 |  |  |
| CCOC(=O)C[n+]1ccc(C(=O)N/N=C/c2cc(Cl)ccc2O)cc1 | 81 |  |  | inhibition [15]: 77%; inhibition [16]: 10%; inhibition [3]: 18% |
| CCOC(=O)C[n+]1cc(CO)c(/C=N/Nc2ncccn2)c(O)c1C | 72 | 79 | 79 | inhibition [6]: 76% |
| Oc1ccc(Br)cc1/C=N/Nc1ccccn1 |  |  | 0 |  |
| CCOC(=O)C[n+]1cc(CO)c(/C=N/Nc2ccccn2)c(O)c1C | 15 |  |  |  |
| Cc1ncc(CO)c(/C=N/Nc2ncc(Cl)cc2Cl)c1O | 72 | 83 | 79 | inhibition [12]: 78% |
| Cc1ncc(CO)c(/C=N/CC/N=C/c2c(CO)cnc(C)c2O)c1O |  |  |  | inhibition [12]: 0% |
| C[n+]1ccccc1N/N=C/c1cc(Cl)cc(Cl)c1O |  |  |  | inhibition [8]: 34%; inhibition [17]: 82%; inhibition [9]: 58%; inhibition [10]: 8% |
| CCOC(=O)C[n+]1ccc(C(=O)N/N=C/c2cc(Br)ccc2O)cc1 | 81 |  | 0 |  |
| 1:2 Copper(II):1-[5'-Bromosalicylidene]-2-[N-(ethoxy-carbonylmethyl)isonicotinoyl]hydrazine Sulfate Complex | 72 | 71 | 35 | inhibition [6]: 64% |
| Copper(II) Chelate of 1-[Pyridoxylidene]-2-[3',5'-chloro-2'-pyridyl]hydrazine Sulfate | 81 | 85 |  | inhibition [6]: 83%; inhibition [12]: 37% |
